Rows were chosen to be rich in hits. Some 2.7% of all compounds tested hit in one or more screens of this group.
PAD4 FP inh: PAD4 (human) enzyme inhibition; Q9UM07; recombinant PAD4, RCA probe fluorescence polarization; inhibition, % at 6.36 µM; 330,000 compounds, 0.41% hits; AID 485272;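 active = percent inhibition above a cutoff equal to the mean of all tested compounds plus 3 SD, cut at about 15% in these data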
GSTO1 counter: counter-screen for RBBP9 inhibitors: inhibitors of human GSTO1; P78417; 300,000 compounds, 1.1% hits; recombinant GSTO1, activity-based probe fluorescence polarization; AID 1974; inhibition, % at 5.96 µM;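 active = inhibition above the campaign mean inhibition plus 3 SD, cut at about 35% in these data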
Target sequence (P78417 whole entry, looked up): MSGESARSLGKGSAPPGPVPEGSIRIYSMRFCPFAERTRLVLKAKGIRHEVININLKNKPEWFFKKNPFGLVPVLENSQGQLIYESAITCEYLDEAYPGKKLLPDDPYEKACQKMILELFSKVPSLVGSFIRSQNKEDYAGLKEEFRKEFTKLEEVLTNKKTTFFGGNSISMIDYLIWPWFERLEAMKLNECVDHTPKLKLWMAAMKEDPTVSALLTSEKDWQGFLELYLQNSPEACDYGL
SIAE inh: inhibitors of human sialic acid acetylesterase SIAE. SIAE FP-Rh probe binding, fluorescence polarization. inhibition, % at 9.66 µM. 370,000 compounds, 0.69% hits;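 active = inhibition above a cutoff: mean of compounds within the control limits plus 3 SD of those, cut at about 17% in these data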
RBBP9 inhibitor: human RBBP9 hydrolase inhibition; recombinant RBBP9, FP-Rh probe fluorescence polarization; inhibition, % at 7.94 µM; 220,000 compounds, 0.2% hits;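 active = inhibition above the campaign mean of all tested compounds plus 3 SD, cut at about 14% in these data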
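Material: RBBP9 protein. Amount: RBBP9 at 2.5 µM in dispensed solution, before mixing. Schedule: 30 min then 45 min, 25 °C. Medium: Tris buffer pH 8.0, NaCl, Pluronic. Measured by: fluorescence polarization. Measure: percent inhibition from mP, scaled between DMSO and no-protein wells. Replication: one well per compound.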
PRMT1 FP inh: blocks human protein arginine methyltransferase 1; Q99873; recombinant PRMT1, activity-based probe fluorescence polarization; inhibition, % at 2.79 µM; 370,000 compounds, 1.3% hits;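 active = inhibition above about 21% made by adding two undisclosed values, limit read from the data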
Target sequence (Q99873 whole entry, looked up): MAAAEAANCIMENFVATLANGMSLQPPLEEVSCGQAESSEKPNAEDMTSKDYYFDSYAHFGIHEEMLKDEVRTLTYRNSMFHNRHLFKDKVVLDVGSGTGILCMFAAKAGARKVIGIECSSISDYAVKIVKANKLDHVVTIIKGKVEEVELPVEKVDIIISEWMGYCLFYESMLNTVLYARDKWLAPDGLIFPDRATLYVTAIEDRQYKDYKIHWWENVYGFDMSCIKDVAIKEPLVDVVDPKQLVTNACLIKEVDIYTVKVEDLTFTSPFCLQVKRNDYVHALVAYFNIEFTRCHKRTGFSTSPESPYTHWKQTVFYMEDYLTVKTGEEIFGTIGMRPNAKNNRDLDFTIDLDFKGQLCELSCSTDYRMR
PAD4 FP conf: PAD4 (human) inhibition, confirmed. shares compounds with PAD4 FP inh. recombinant PAD4, RCA probe fluorescence polarization. inhibition, % at 6.36 µM. 1,200 compounds, 28% hits;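 active = mean inhibition across replicates above the hit cutoff set by the earlier primary screen, cut at about 15% in these data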;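 note: inhibitors block active-site labeling by the probe so polarization falls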
Large screens that a line does not name were inactive (follow-up assays come after a bar, where shown).

CCc1nnc(N/N=C/c2ccc(N3CCC(C)CC3)c([N+](=O)[O-])c2)n1N	PAD4 FP inh 29 | PAD4 FP conf inactive
O=C(CSc1ccccn1)Nc1nonc1[N+](=O)[O-]	PAD4 FP inh 19, PRMT1 FP inh 29 (no result: RBBP9 inhibitor) | PAD4 FP conf inactive
COc1ccc(OC)c(/C=N/NC(=O)c2cc3c(OC)cc(OC)cc3[nH]2)c1	none
CC(C)N(C(=O)CN(C#N)c1nc(N(C)C)nc(N(C)C)n1)c1ccccc1	none
COc1ccc(OC)c(/C=N/NC(=O)CC(=O)NCc2ccccc2)c1	none
COc1cc(OC)c(NC(=O)[C@@H]2CCC(=O)N2C2OC(=O)c3c2ccc(OC)c3OC)cc1Cl (some centres undefined)	none (no result: RBBP9 inhibitor)
CC(=O)Nc1ccc(N/C=C2/CCCC2=O)cc1	none
O=C(NN=C1CCCC1)C(=O)Nc1cccc(C(F)(F)F)c1	none
COc1cc(CNc2ccc(O)cc2)cc(Br)c1OCc1ccccc1F	PAD4 FP inh 28, GSTO1 counter 86 (no result: SIAE inh, PRMT1 FP inh) | PAD4 FP conf inactive
Cc1ccc(-n2c(SCC(N)=O)nnc2-c2cccnc2)c(C)c1	none
O=C(O)c1ccc2c3c(ncnc13)-c1ccccc1C2=O	PAD4 FP inh 85 (no result: SIAE inh, PRMT1 FP inh) | PAD4 FP conf 68
Cn1c(SCCC#N)nnc1-c1ccc(F)cc1	none (no result: SIAE inh, PRMT1 FP inh)
CN(c1ccc(C(=O)NCC2CCCO2)cc1)S(C)(=O)=O (centres undefined)	PAD4 FP inh 15 | PAD4 FP conf inactive
CC1(C)Cc2c(C#N)c(N)n(-c3ccccc3)c(=S)c2CO1	none
Cc1ccc(S(=O)(=O)C2(C(=O)NC3CCCCC3C)CC2)cc1 (centres undefined)	none
COc1ccc(C)cc1NC(=O)c1ccc2c(c1)C(=O)N(Cc1ccncc1)C2=O	none (no result: GSTO1 counter, RBBP9 inhibitor)
Cc1ccc(NC(=O)N[C@@H](CC(C)C)C(=O)O)c(C)c1	none
CCn1c(SC(C)C(=O)O)nc2sc3c(c2c1=O)CCC3 (centres undefined)	PAD4 FP inh 16 | PAD4 FP conf inactive
CCc1ccc(N2C(=O)CC(c3ccc(F)cc3)C3=C2COC3=O)cc1 (centres undefined)	none (no result: SIAE inh, PRMT1 FP inh)
COC(=O)CCC(=O)Nc1ccc(Br)cc1	none
CCOC(=O)C1=C(C)NC(=O)NC1	none
CSCCC(NC(=O)c1ccc(Cl)cc1Cl)C(=O)OC1CCCCC1=O (centres undefined)	none (no result: RBBP9 inhibitor)
Cc1nnc(N/N=C/c2cc([N+](=O)[O-])c(N3CCC(C)CC3)cc2N2CCC(C)CC2)n1N	PAD4 FP inh 44 | PAD4 FP conf inactive
COc1ccc(CCNC(=O)COC(=O)c2ccc(C)s2)cc1	PAD4 FP inh 81 (no result: GSTO1 counter, RBBP9 inhibitor) | PAD4 FP conf inactive
O=C1[C@H]2[C@@H](c3ccc(F)cc3)N3C(=O)N(c4ccccc4)C(=O)[C@@]3(Cc3ccc(Cl)cc3)[C@H]2C(=O)N1C1CCCCC1	PAD4 FP inh 22 (no result: RBBP9 inhibitor) | PAD4 FP conf inactive
COc1cccc(C2C(C(=O)c3ccc(C)o3)=C(O)C(=O)N2c2cc(C)on2)c1 (centres undefined)	none (no result: RBBP9 inhibitor)
Cc1ccc(S(=O)(=O)/N=C(/Sc2ccccc2C(=O)O)c2ccccc2)cc1	PAD4 FP inh 18 (no result: RBBP9 inhibitor) | PAD4 FP conf 25
CCN(c1ccccc1)S(=O)(=O)c1ccc(C(=O)NNC(=O)c2ccccc2F)cc1	PAD4 FP inh 16 (no result: GSTO1 counter, RBBP9 inhibitor) | PAD4 FP conf inactive
CCOCCCNC(=S)N(CCO)Cc1cc2cc3c(cc2[nH]c1=O)OCCO3	PAD4 FP inh 23 (no result: RBBP9 inhibitor) | PAD4 FP conf inactive
CC1=NN(c2ccccc2)C(=O)/C1=C\c1ccc(Br)s1	PAD4 FP inh 16 | PAD4 FP conf inactive
CCCCOCCCNC(=O)C[C@@H]1C[C@@]2(C(=O)OCC)CCCC=C2N(CCc2ccc(OC)c(OC)c2)C1=O	none (no result: PAD4 FP inh, GSTO1 counter, RBBP9 inhibitor)
CCC(C)n1c(NC(=O)c2ccccc2)c(C#N)c2nc3ccccc3nc21 (centres undefined)	PAD4 FP inh 29 | PAD4 FP conf inactive
CC1=NN(c2ccccc2)C(=O)/C1=C/c1cccs1	PAD4 FP inh 35, GSTO1 counter 55 | PAD4 FP conf inactive
COc1ccc(/C(C)=N/N2C(C)CCCC2C)c(OC)c1 (centres undefined)	none (no result: RBBP9 inhibitor)
c1ccc(C[n+]2csc3ccccc32)cc1	PAD4 FP inh 23, PRMT1 FP inh 84 | PAD4 FP conf 34
O=C(C1=C[C@H](c2ccc3c(c2)OCO3)C[C@H](OCCCCO)O1)N1CCN(Cc2ccccc2)CC1	none
COC(=O)c1ccc(C(=O)OC)c(NC(=S)N2CCC(C(N)=O)CC2)c1	none
COc1ccc(C2C(C#N)=C(N)N(N(C)C)C3=C2C(=O)CCC3)cc1 (centres undefined)	PAD4 FP inh 90 (no result: RBBP9 inhibitor) | PAD4 FP conf inactive
O=C(NN1C(=O)c2ccccc2C1=O)C1C2CCCCC21 (centres undefined)	none
Clc1ccc(-c2ccc(C=Nc3ccc(N4CCOCC4)cc3)o2)cc1	PAD4 FP inh 31 | PAD4 FP conf inactive
Cc1cc(C(=O)N/N=C/c2ccc(-c3cccc(Cl)c3Cl)o2)n[nH]1	none
CCOc1ccc2[nH]c(SCC(=O)OC)c([N+](=O)[O-])c2c1	PAD4 FP inh 35 | PAD4 FP conf 38
CC1=NN(c2ccc(C)c(C)c2)C(=O)/C1=C/c1ccc2c(c1)n(C)c(=O)n2C	PAD4 FP inh 48, GSTO1 counter 37 | PAD4 FP conf inactive
Cc1ccc(COC(=O)c2nn(C)c(=O)c3ccccc23)cc1	PAD4 FP inh 25 | PAD4 FP conf inactive
O=C(Nc1ccc(F)cc1F)c1c(C(F)(F)F)ccnc1Oc1ccccc1	none
COc1cccc(-c2cc(=O)[nH][nH]2)c1	PAD4 FP inh 38 | PAD4 FP conf inactive
OCCNC(=S)Nc1ccc2nsnc2c1	PAD4 FP inh 28, GSTO1 counter 85 | PAD4 FP conf inactive
Cc1noc(NS(=O)(=O)c2ccc(NC(=O)COc3ccc(Cl)cc3Cl)cc2)c1C	none
Cc1cc2c(cc1C)N(C(=O)CSc1nncn1C)C(C)(C)c1ssc(=S)c1-2	PAD4 FP inh 33 | PAD4 FP conf 33
CCCCn1c(N)c(N(CC(C)C)C(=O)COC(=O)Cc2c(C)nc3ccccc3c2C)c(=O)[nH]c1=O	none (no result: RBBP9 inhibitor)
O=C1NCCOC(=O)[C@@H](Cc2ccc(F)cc2)C/C=C\C[C@@H]1CC(=O)N(CCO)Cc1ccccc1	PAD4 FP inh 20 (no result: GSTO1 counter, RBBP9 inhibitor) | PAD4 FP conf inactive
c1ccc2c(c1)Nc1cc3ccccc3cc1S2	none
COc1ccc(CCNC(=O)CCCNC(=O)Cn2cnc3sc(C)c(C)c3c2=O)cc1OC	none
Cc1ccc(S(=O)(=O)NC(=O)Nc2ccc(N(C)C)cc2)cc1	PAD4 FP inh 28, GSTO1 counter 87, PRMT1 FP inh 26 (no result: RBBP9 inhibitor) | PAD4 FP conf inactive
CC(C)(C)c1cc[n+](-c2[nH]c(=O)sc2/C=N/NC([S-])=Nc2ccccc2)cc1	PAD4 FP inh 17, PRMT1 FP inh 116 | PAD4 FP conf inactive
CC1=NN(c2ccc(Cl)cc2)C(=O)C1	PAD4 FP inh 31, GSTO1 counter 36 | PAD4 FP conf inactive
CCOc1nc(Nc2ccc(OC)cc2OC)nc(OCC)n1	PAD4 FP inh 190 (no result: RBBP9 inhibitor) | PAD4 FP conf inactive
CCCn1c(C)cc(C(=O)CN2C(=O)c3ccccc3S2(=O)=O)c1C	none (no result: PAD4 FP inh, GSTO1 counter, RBBP9 inhibitor)
